{
  "source": "ChEMBL document CHEMBL3808313",
  "about": "“Comparing the efficacy of photodynamic and sonodynamic therapy in non-melanoma and melanoma skin cancer” (Bioorg Med Chem, 2016)",
  "key": {"[1]": {"system": "A-431", "experiment": "Cytotoxicity against human A431 cells assessed as reduction in cell viability at 1 uM preincubated for 4 hrs followed by 5 J/cm'-2 red light irradiation measured after 24 hrs by MTT assay", "type": "functional, cell-based", "outline": "(§1)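 A431 squamous carcinoma cells were seeded and incubated with ALA (1 or 2 μM) for 4 h. They were then exposed to either red light (630 nm ± 15 nm) or ultrasound. Viability was read by MTT assay 24 h after treatment.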"}, "[2]": {"system": "A-431", "experiment": "Cytotoxicity against human A431 cells assessed as reduction in cell viability at 1 uM preincubated for 4 hrs followed by 90 J/cm'-2 ultrasound irradiation measured after 24 hrs by MTT assay", "type": "functional, cell-based", "outline": "as §1"}, "[3]": {"system": "A-431", "experiment": "Cytotoxicity against human A431 cells assessed as reduction in cell viability at 2 uM preincubated for 4 hrs followed by 5 J/cm'-2 red light irradiation measured after 24 hrs by MTT assay relative to control", "type": "functional", "settings": "A-431, light or radiation study", "outline": "as §1"}, "[4]": {"system": "A-431", "experiment": "Cytotoxicity against human A431 cells assessed as reduction in cell viability at 2 uM preincubated for 4 hrs followed by 90 J/cm'-2 ultrasound irradiation measured after 24 hrs by MTT assay relative to control", "type": "functional", "settings": "A-431, light or radiation study", "outline": "as §1"}, "[5]": {"system": "Mus musculus", "experiment": "Toxicity in nude mouse xenografted ectopically with mouse B16-F10-Luc2 cells assessed as reduction in body weight at 100 uM pretreated with compound followed by white light irradiation measured up to 6 days post dosing relative to control", "type": "organism-based", "settings": "in vivo"}, "[6]": {"system": "HeLa", "experiment": "Cytotoxicity against human HeLa cells assessed as reduction in cell viability at 0.5 uM preincubated for 3 hrs followed by 90 J/cm'-2 ultrasound irradiation for 60 sec measured after 24 hrs by MTT assay relative to control", "type": "functional", "settings": "light or radiation study"}, "[7]": {"system": "HeLa", "experiment": "Cytotoxicity against human HeLa cells assessed as reduction in cell viability at 0.5 uM preincubated for 3 hrs followed by 22.8 J/cm'-2 white light irradiation for 60 sec measured after 24 hrs by MTT assay relative to control", "type": "functional", "settings": "light or radiation study"}, "[8]": {"experiment": "Antitumor activity against mouse B16-F10-luc2 cells ectopically xenografted in nude mouse assessed as tumor growth at 100 uM pretreated with compound followed by ultrasound irradiation measured on day 4 post dosing relative to control", "type": "functional"}, "[9]": {"experiment": "Cytotoxicity against mouse RIF1 cells assessed as reduction in cell viability at 0.5 uM preincubated for 3 hrs followed by 22.8 J/cm'-2 white light irradiation for 60 sec measured after 24 hrs by MTT assay relative to control", "type": "functional", "settings": "RIF-1, light or radiation study"}, "[10]": {"system": "RIF-1", "experiment": "Cytotoxicity against mouse RIF1 cells assessed as reduction in cell viability at 0.5 uM preincubated for 3 hrs followed by ultrsound irradiation through 3.4 to 6.8 mm guinea pig skin barrier by MTT assay", "type": "functional, cell-based"}, "[11]": {"system": "Mus musculus", "experiment": "Toxicity in nude mouse xenografted ectopically with mouse B16-F10-Luc2 cells assessed as reduction in body weight at 100 uM pretreated with compound followed by ultrasound irradiation measured up to 6 days post dosing relative to control", "type": "organism-based", "settings": "in vivo"}, "[12]": {"experiment": "Cytotoxicity against mouse B16-F10-luc2 cells assessed as reduction in cell viability at 0.5 uM preincubated for 3 hrs followed by 11.4 J/cm'-2 white light irradiation for 30 sec measured after 24 hrs by MTT assay relative to control", "type": "functional", "settings": "B16-F10-luc2, light or radiation study"}, "[13]": {"experiment": "Antitumor activity against mouse B16-F10-luc2 cells ectopically xenografted in nude mouse assessed as tumor growth at 100 uM pretreated with compound followed by white light irradiation measured on day 4 post dosing relative to control", "type": "functional"}, "[14]": {"experiment": "Cytotoxicity against mouse B16-F10-luc2 cells assessed as reduction in cell viability at 0.5 uM preincubated for 3 hrs followed by 45 J/cm'-2 ultrasound irradiation for 30 sec measured after 24 hrs by MTT assay relative to control", "type": "functional", "settings": "B16-F10-luc2, light or radiation study"}, "[15]": {"system": "HeLa", "experiment": "Cytotoxicity against human HeLa cells assessed as reduction in cell viability at 0.5 uM preincubated for 3 hrs followed by 11.4 J/cm'-2 white light irradiation for 30 sec measured after 24 hrs by MTT assay relative to control", "type": "functional", "settings": "light or radiation study"}, "[16]": {"experiment": "Cytotoxicity against mouse B16-F10-luc2 cells assessed as reduction in cell viability at 0.5 uM preincubated for 3 hrs followed by 90 J/cm'-2 ultrasound irradiation for 60 sec measured after 24 hrs by MTT assay relative to control", "type": "functional", "settings": "B16-F10-luc2, light or radiation study"}, "[17]": {"experiment": "Cytotoxicity against mouse RIF1 cells assessed as reduction in cell viability at 0.5 uM preincubated for 3 hrs followed by 45 J/cm'-2 ultrasound irradiation for 30 sec measured after 24 hrs by MTT assay relative to control", "type": "functional", "settings": "RIF-1, light or radiation study"}, "[18]": {"system": "HeLa", "experiment": "Cytotoxicity against human HeLa cells assessed as reduction in cell viability at 0.5 uM preincubated for 3 hrs followed by 45 J/cm'-2 ultrasound irradiation for 30 sec measured after 24 hrs by MTT assay relative to control", "type": "functional", "settings": "light or radiation study"}, "[19]": {"experiment": "Induction of ROS generation in EtOH/H2O solution assessed as reduction in DPBF absorbance at 0.5 uM preincubated with compound followed by ultrasound irradiation for 30 mins by UV-visible spectrometric analysis relative to control", "type": "physicochemical", "parameters": "scale not given: the % may be the effect or the level left", "settings": "0.5 h"}, "[20]": {"experiment": "Cytotoxicity against mouse RIF1 cells assessed as reduction in cell viability at 0.5 uM preincubated for 3 hrs followed by 11.4 J/cm'-2 white light irradiation for 30 sec measured after 24 hrs by MTT assay relative to control", "type": "functional", "settings": "RIF-1, light or radiation study"}, "[21]": {"experiment": "Cytotoxicity against mouse B16-F10-luc2 cells assessed as reduction in cell viability at 0.5 uM preincubated for 3 hrs followed by 22.8 J/cm'-2 white light irradiation for 60 sec measured after 24 hrs by MTT assay relative to control", "type": "functional", "settings": "B16-F10-luc2, light or radiation study"}, "[22]": {"experiment": "Induction of ROS generation in EtOH/H2O solution assessed as reduction in DPBF absorbance at 0.5 uM preincubated with compound followed by white light irradiation for 30 mins by UV-visible spectrometric analysis relative to control", "type": "physicochemical", "parameters": "scale not given: the % may be the effect or the level left", "settings": "0.5 h"}, "[23]": {"experiment": "Cytotoxicity against mouse RIF1 cells assessed as reduction in cell viability at 0.5 uM preincubated for 3 hrs followed by 90 J/cm'-2 ultrasound irradiation for 60 sec measured after 24 hrs by MTT assay relative to control", "type": "functional", "settings": "RIF-1, light or radiation study"}, "[24]": {"experiment": "Antitumor activity against mouse B16-F10-luc2 cells ectopically xenografted in nude mouse assessed as tumor growth at 100 uM pretreated with compound followed by ultrasound irradiation measured up to 6 days post dosing relative to control", "type": "functional"}, "[25]": {"system": "RIF-1", "experiment": "Cytotoxicity against mouse RIF1 cells assessed as reduction in cell viability at 0.5 uM preincubated for 3 hrs followed by white light irradiation through 3.4 to 6.8 mm guinea pig skin barrier by MTT assay", "type": "functional, cell-based"}, "[26]": {"system": "Mus musculus", "experiment": "Toxicity in topically dosed SCID mouse xenografted ectopically with human A431 cells assessed as reduction in body weight pretreated for 4 hrs via Metvix cream followed by 220 J/cm'-2 ultrasound irradiation measured on day 7 post dosing", "type": "organism-based, A-431", "settings": "in vivo, topical_or_ocular"}, "[27]": {"system": "A-431", "experiment": "Antitumor activity against human A431 cells ectopically xenografted in topically dosed SCID mouse assessed as tumor growth treated for 4 hrs via Metvix cream measured on day 7 post dosing relative to control", "type": "functional"}, "[28]": {"system": "A-431", "experiment": "Antitumor activity against human A431 cells ectopically xenografted in topically dosed SCID mouse assessed as tumor growth pretreated for 4 hrs via Metvix cream followed by 40 J/cm'-2 red light irradiation measured on day 7 post dosing relative to control", "type": "functional"}, "[29]": {"system": "Mus musculus", "experiment": "Toxicity in topically dosed SCID mouse xenografted ectopically with human A431 cells assessed as reduction in body weight pretreated for 4 hrs via Metvix cream followed by 40 J/cm'-2 red light irradiation measured on day 7 post dosing", "type": "organism-based, A-431", "settings": "in vivo, topical_or_ocular"}, "[30]": {"system": "A-431", "experiment": "Antitumor activity against human A431 cells ectopically xenografted in topically dosed SCID mouse assessed as tumor growth pretreated for 4 hrs via Metvix cream followed by 220 J/cm'-2 ultrasound irradiation measured on day 7 post dosing relative to control", "type": "functional"}},
  "note": "The source made the active and inactive calls. The rule behind the calls is not given here.",
  "data": [
    {"smiles": "NCC(=O)CCC(=O)O", "note": "[AMINOLEVULINIC ACID]", "values": [
      {"measurement": "inhibition", "setting": "[1]", "value": "Active"},
      {"measurement": "inhibition", "setting": "[2]", "value": "Active"},
      {"measurement": "inhibition at 2 µM", "setting": "[3]", "value": 43, "unit": "%"},
      {"measurement": "inhibition at 2 µM", "setting": "[4]", "value": 31, "unit": "%"}
    ]},
    {"smiles": "O=C([O-])c1c(Cl)c(Cl)c(Cl)c(Cl)c1-c1c2cc(I)c(=O)c(I)c-2oc2c(I)c([O-])c(I)cc12.[Na+].[Na+]", "note": "[ROSE BENGAL SODIUM]", "values": [
      {"measurement": "Activity", "setting": "[5]", "value": "Non-toxic"},
      {"measurement": "inhibition at 0.5 µM", "setting": "[6]", "value": 50, "unit": "%"},
      {"measurement": "inhibition at 0.5 µM", "setting": "[7]", "value": 50, "unit": "%"},
      {"measurement": "Activity", "setting": "[8]", "value": 120, "unit": "%"},
      {"measurement": "inhibition at 0.5 µM", "setting": "[9]", "value": 50, "unit": "%"},
      {"measurement": "inhibition", "setting": "[10]", "value": "Active"},
      {"measurement": "Activity", "setting": "[11]", "value": "Non-toxic"},
      {"measurement": "inhibition at 0.5 µM", "setting": "[12]", "value": 7, "unit": "%"},
      {"measurement": "Activity", "setting": "[13]", "value": 400, "unit": "%"},
      {"measurement": "inhibition at 0.5 µM", "setting": "[14]", "value": 25, "unit": "%"},
      {"measurement": "inhibition at 0.5 µM", "setting": "[15]", "value": 50, "unit": "%"},
      {"measurement": "inhibition at 0.5 µM", "setting": "[16]", "value": 40, "unit": "%"},
      {"measurement": "inhibition at 0.5 µM", "setting": "[17]", "value": 50, "unit": "%"},
      {"measurement": "inhibition at 0.5 µM", "setting": "[18]", "value": 50, "unit": "%"},
      {"measurement": "Activity", "setting": "[19]", "value": "Active"},
      {"measurement": "inhibition at 0.5 µM", "setting": "[20]", "value": 50, "unit": "%"},
      {"measurement": "inhibition at 0.5 µM", "setting": "[21]", "value": 18, "unit": "%"},
      {"measurement": "Activity", "setting": "[22]", "value": "Active"},
      {"measurement": "inhibition at 0.5 µM", "setting": "[23]", "value": 50, "unit": "%"},
      {"measurement": "Activity", "setting": "[24]", "value": 400, "unit": "%"},
      {"measurement": "inhibition", "setting": "[25]", "value": "inactive"}
    ]},
    {"smiles": "COC(=O)CCC(=O)CN", "note": "[METHYL AMINOLEVULINATE]", "values": [
      {"measurement": "Activity", "setting": "[26]", "value": "Non-toxic"},
      {"measurement": "Activity", "setting": "[27]", "value": 90, "unit": "%"},
      {"measurement": "Activity", "setting": "[28]", "value": 22, "unit": "%"},
      {"measurement": "Activity", "setting": "[29]", "value": "Non-toxic"},
      {"measurement": "Activity", "setting": "[30]", "value": 11, "unit": "%"}
    ]},
    {"smiles": "C=CC1=C(C)c2cc3[nH]c(cc4nc(cc5[nH]c(cc1n2)c(C)c5CCC(=O)O)C(CCC(=O)O)=C4C)c(C)c3C=C", "note": "[PROTOPORPHYRIN]", "values": [
      {"measurement": "Activity", "setting": "[19]", "value": 17, "unit": "%"},
      {"measurement": "Activity", "setting": "[22]", "value": 60, "unit": "%"}
    ]}
  ]
}
